Source: PubChem BioAssay AID638 (SRMLSC, 2007)
The campaign covered roughly 1,300 compounds. About 65 (5%) were called active. A selection follows. Measured potencies and affinities stand elsewhere. A number with no mark means an inactive call.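 The calls were made as follows: active = growth inhibition reaching a set limit at one or more tested doses; inactive = the rest.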

Assay: growth inhibition of wild-type E. coli, dose response, BW25113 wild type, OD615 (AID 638)
Conditions: at 100 µM (top of the series) unless noted
Outline: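 Assay system: E. coli BW25113 wild type; buffer or medium: Kanamycin-supplemented LB broth; signal: optical density (absorbance) at 615 nm; controls: chloramphenicol 30 µM control; doses: compound concentration series; times: bacterial exposure to compound 20 h at 37 °C; evaluation: IC50 from 4-parameter logistic, bounds fixed 0–100%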

With Clc1ccc(C2=Nn3c(nnc3-c3n[nH]c4c3CCC4)SC2)cc1Cl as the compound, how does the growth inhibition read?
Its growth inhibition is 1.98%.

For N#CC1=C(SCC(=O)c2cc3ccccc3oc2=O)NC(=O)C(C#N)C12CCCC2 (stereo not drawn), which growth inhibition is on record?
The growth inhibition was 14.3%.

With Cc1onc(-c2c(F)cccc2Cl)c1C(=O)Nc1nc2c(s1)CCCC2 as the compound, how does the growth inhibition read?
The growth inhibition was -5.05%.

With Cc1cccnc1NC(=O)c1c(O)c2cccc3c2n(c1=O)CCC3 as the compound, how does the growth inhibition read?
Its growth inhibition is 0.91%.

With Cc1ccc(-c2csc3ncnc(Sc4nnc(CN5CCCCCC5=O)o4)c23)cc1 as the compound, how does the growth inhibition read?
Its growth inhibition is 5.4%.

For Fc1ccc(-n2c(Cc3ccccc3)nnc2SCc2nc(-c3cccs3)no2)cc1, which growth inhibition is on record?
Its growth inhibition is -13.2%.

With N#CC1=C(N)NC(SCc2ccccc2)=C(C#N)C12CCCCC2 as the compound, how does the growth inhibition read?
Its growth inhibition is 12.1%.

For O=C(Nc1nnc(-c2cccs2)o1)c1cccc(Oc2ccccc2)c1, which growth inhibition is on record?
The growth inhibition was 12.7%.

Which growth inhibition does the source give for Cc1ccc(C2c3c(-c4ccccc4O)n[nH]c3C(=O)N2Cc2ccncc2)cc1 (stereo not drawn) here?
The growth inhibition was -4.25%.

With COc1cc(NS(=O)(=O)c2ccc(Br)cc2)c(OC)cc1NC(=O)c1ccco1 as the compound, how does the growth inhibition read?
The growth inhibition was -12%.

For COc1ccccc1N1CCN(Cc2nc(N)nc(Nc3ccc(C)c(Cl)c3)n2)CC1, which growth inhibition is on record?
The growth inhibition was 8.69%.

For COCc1cc(C)nc2sc3c(=O)oc(C)nc3c12, which growth inhibition is on record?
The growth inhibition was 10.4%.

Which growth inhibition does the source give for COc1ccccc1-c1cc(C(=O)NCc2ccc(F)cc2)no1 here?
The growth inhibition was -0.01%.

With Cc1cc(N2CCC(C)CC2)nc(-n2nc(C)cc2C)n1 as the compound, how does the growth inhibition read?
The growth inhibition was -4.79%.

With O=C(Nc1ccc(N2CCN(C(=O)c3ccco3)CC2)c(Cl)c1)c1cccs1 as the compound, how does the growth inhibition read?
The growth inhibition was -1.45%.

For O=S(=O)(Nc1nc2ccccc2nc1N1CCN(c2ccccn2)CC1)c1ccc(Cl)cc1, which growth inhibition is on record?
Its growth inhibition is -0.89%.

With CCc1nnc(NC(=O)c2cccc(C(=O)Nc3nnc(CC)s3)n2)s1 as the compound, how does the growth inhibition read?
The growth inhibition was 9.58%.

Which growth inhibition does the source give for Cc1cccc(C)c1NC(=O)C(c1cccs1)N(Cc1ccco1)C(=O)Cn1nnc2ccccc21 (stereo not drawn) here?
Its growth inhibition is -8.04%.

For O=C(Nc1ccc(Cl)c(Cl)c1)N1CCSC1c1ccco1 (stereo not drawn), which growth inhibition is on record?
Its growth inhibition is 15.6%.

For CCc1nc2ccccc2c(=O)n1NC(=O)c1c(O)c2cccc3c2n(c1=O)CCC3, which growth inhibition is on record?
Its growth inhibition is -13.7%.

With COc1ccc(Cl)cc1N1CCN(CCNC(=O)Nc2ccccc2C)CC1 as the compound, how does the growth inhibition read?
The growth inhibition was -2.62%.

Which growth inhibition does the source give for CC(C)OCCCNc1ncnc2c1[nH]c1ccccc12 here?
Its growth inhibition is 8.07%.

Which growth inhibition does the source give for CCOC(=O)c1cn(CC)c2cc(N3CCCCC3)c(F)cc2c1=O here?
The growth inhibition was -6.06%.

For COc1ccc2nc(SCC(=O)N(C)C3CCCCC3)c(C#N)cc2c1, which growth inhibition is on record?
The growth inhibition was -2.36%.

Which growth inhibition does the source give for Cc1ccccc1CSc1nc2n(n1)C(c1cccs1)C1=C(CCCC1=O)N2 (stereo not drawn) here?
The growth inhibition was -14.8%.

Which growth inhibition does the source give for COc1cc(-c2nc(Cc3ccccc3Cl)no2)cc(OC)c1OC here?
Its growth inhibition is 8.5%.

Which growth inhibition does the source give for CCOC(=O)c1cn(CC)c2cc(N3CCSCC3)c(F)cc2c1=O here?
The growth inhibition was 10.1%.

For CCn1cc(C(=O)O)c(=O)c2cc(OC)ccc21, which growth inhibition is on record?
Its growth inhibition is 19.6%.

With CCCOc1ccc(C2C(C(=O)c3ccc(C)o3)=C(O)C(=O)N2Cc2cccnc2)cc1 (stereo not drawn) as the compound, how does the growth inhibition read?
Its growth inhibition is 6.33%.

Which growth inhibition does the source give for O=C(Cn1c2c(c(-c3ccccc3)cc1=O)CCCC2)N1CCCCCC1 here?
Its growth inhibition is 3.36%.

With O=C(OC1CCc2ccccc2C1=O)c1ccccc1O (stereo not drawn) as the compound, how does the growth inhibition read?
The growth inhibition was 9.44%.

Which growth inhibition does the source give for CCCCCCOC(=O)C(C#N)c1nc2ccccc2nc1N1CCN(C)CC1 (stereo not drawn) here?
The growth inhibition was 12.3%.

For O=C(C1CC1)N1CCc2cc(S(=O)(=O)NCCC3=CCCCC3)ccc21, which growth inhibition is on record?
Its growth inhibition is 9.41%.

Which growth inhibition does the source give for CN(c1ccccc1C(=O)Nc1ccc(S(=O)(=O)N2CCCCC2)cc1)S(C)(=O)=O here?
The growth inhibition was -1.44%.

For CCCCCSc1nnc(-c2cc(Br)ccc2N)c(=O)[nH]1, which growth inhibition is on record?
Its growth inhibition is -4.38%.

Which growth inhibition does the source give for O=C(COn1nnc2ccc(C(F)(F)F)cc21)Nc1nnc(-c2ccccc2)o1 here?
The growth inhibition was -3.92%.

Which growth inhibition does the source give for Cc1onc(-c2ccccc2)c1C(=O)Nc1nnc(COc2ccc(Cl)cc2)s1 here?
Its growth inhibition is -9.06%.

With CCOC(=O)N1CCN(c2nc(N(c3ccccc3)c3ccccc3)nc(-n3ccnc3)n2)CC1 as the compound, how does the growth inhibition read?
Its growth inhibition is -3.06%.

With CC(C)OCCCNc1ncnc2c1[nH]c1ccc(F)cc12 as the compound, how does the growth inhibition read?
Its growth inhibition is 9.62%.

Which growth inhibition does the source give for Cc1ccccc1S(=O)(=O)Cc1ccc(C(=O)N2CCN(c3cccc(C)c3C)CC2)o1 here?
Its growth inhibition is 7.63%.

Which growth inhibition does the source give for O=C(Nc1ccc(N2CCN(C(=O)c3ccco3)CC2)c(Cl)c1)c1c(F)c(F)c(F)c(F)c1F here?
The growth inhibition was -3.01%.

Which growth inhibition does the source give for CCOC(=O)c1c(-c2cccs2)csc1NC(=O)CN1CC(C)OC(C)C1 (stereo not drawn) here?
The growth inhibition was -7.6%.

With N#Cc1nc(Cc2cccc3ccccc23)oc1NCc1ccc(F)cc1 as the compound, how does the growth inhibition read?
Its growth inhibition is 20% (active).

For CC1=CCC(COC(=O)Nc2ccccc2)CC1 (stereo not drawn), which growth inhibition is on record?
The growth inhibition was 10.3%.

With O=C(Nc1nnc(-c2ccc(Cl)cc2)o1)c1ccccc1Br as the compound, how does the growth inhibition read?
The growth inhibition was 5.98% [at 50 µM].

For COc1ccc(CNC(=O)c2cc(-c3ccccc3OC)on2)cc1, which growth inhibition is on record?
Its growth inhibition is 10.6%.

With COC(=O)c1ccccc1NC(=O)N1c2ccccc2CC1C (stereo not drawn) as the compound, how does the growth inhibition read?
Its growth inhibition is 3.49%.

For CCOC(=O)c1cnc(-n2nc(C)cc2C)nc1NC1CCCCC1, which growth inhibition is on record?
The growth inhibition was -4.22%.

With CC1CCCc2sc3nc(NCc4ccco4)n4ncnc4c3c21 (stereo not drawn) as the compound, how does the growth inhibition read?
Its growth inhibition is -3.17%.

Which growth inhibition does the source give for O=C(Nc1nc2ccccc2s1)C1CCCN1S(=O)(=O)c1ccc(Cl)cc1 (stereo not drawn) here?
Its growth inhibition is -7.08%.

With O=C(Nc1ccc(S(=O)(=O)N2CCCc3ccccc32)cc1)C1CCCO1 (stereo not drawn) as the compound, how does the growth inhibition read?
Its growth inhibition is -2.99%.

For Cc1cc(N2CCN(C(c3ccccc3)c3ccccc3)CC2)n2ncnc2n1, which growth inhibition is on record?
Its growth inhibition is 6.9%.

For O=C(CSc1nnc2scc(-c3ccccc3)n12)Nc1nsc(-c2ccccc2)n1, which growth inhibition is on record?
Its growth inhibition is -9.04%.

Which growth inhibition does the source give for CCn1cc(C(=O)O)c(=O)c2cnc(N3CCN(C(=O)Nc4ccccc4)CC3)nc21 here?
The growth inhibition was 5.93%.

Which growth inhibition does the source give for COC(=O)c1c(NC(=O)Cc2cccs2)sc2c1CCCC2 here?
Its growth inhibition is 2.67%.

Which growth inhibition does the source give for O=C(Nc1ccc(Cl)cc1)N(Cc1cccs1)Cc1cccs1 here?
Its growth inhibition is -8.41%.

With O=C(Nc1nnc(-c2ccc(F)cc2)o1)c1ccco1 as the compound, how does the growth inhibition read?
Its growth inhibition is 1.59%.

For COc1ccc(-c2noc(Cc3ccc(Cl)cc3)n2)cc1OC, which growth inhibition is on record?
Its growth inhibition is 7.9%.

For O=C(NC1CCCC1)c1sc(=S)n2c1[nH]c(=O)c1ccccc12, which growth inhibition is on record?
Its growth inhibition is -2.92%.

For COc1ccc(C)cc1NC(=O)CSc1nnc(COc2ccccc2)n1Cc1ccco1, which growth inhibition is on record?
Its growth inhibition is 0.64%.

Which growth inhibition does the source give for CC1CCN(c2nc3ccccc3nc2C(C#N)S(=O)(=O)c2ccccc2)CC1 (stereo not drawn) here?
Its growth inhibition is -11.4%.

With CCN(CC)c1ccc(C(=O)Nc2cccc(F)c2)cc1 as the compound, how does the growth inhibition read?
Its growth inhibition is 0.51%.

Which growth inhibition does the source give for CCCn1c(CNc2ccc(Br)cc2)nc2ccccc21 here?
The growth inhibition was 7.8%.

For CCOC(=O)C1=C(C)NC(SCC(=O)Nc2cc(C)on2)=C(C#N)C1c1cccs1 (stereo not drawn), which growth inhibition is on record?
Its growth inhibition is 3.97%.

For Cc1nn(-c2ccccc2)c(C)c1C(=O)Nc1nnc(-c2ccco2)o1, which growth inhibition is on record?
Its growth inhibition is 9.7%.

Which growth inhibition does the source give for O=C(NCc1ccco1)C(c1cccs1)N(C(=O)C1COc2ccccc2O1)c1cccc(O)c1 (stereo not drawn) here?
Its growth inhibition is 1.03%.

For CCCOC(=O)c1ccc(Oc2cn[nH]c2-c2ccc(OCC)cc2O)cc1, which growth inhibition is on record?
The growth inhibition was 8.01%.

For CC(C)Cn1c(=O)c(C(=O)Nc2cnccn2)c(O)c2ccccc21, which growth inhibition is on record?
Its growth inhibition is 16.1%.

For CCOC(=O)Cc1c(C)nc2c(-c3cccc(Br)c3)c[nH]n2c1=O, which growth inhibition is on record?
The growth inhibition was 7.94%.

For CC(C)(C)C1CCC2(CC1)C(C#N)=C(SCC(=O)NC1CCCCC1)NC(=O)C2C#N (stereo not drawn), which growth inhibition is on record?
The growth inhibition was 12.2%.

Which growth inhibition does the source give for CCOC(=O)C1CN(c2cc3c(cc2F)c(=O)c(C(=O)O)cn3CC)OC1C(=O)OCC (stereo not drawn) here?
The growth inhibition was 3.92%.

With c1ccc(-c2nc(N3CCCCCC3)c3ccccc3n2)nc1 as the compound, how does the growth inhibition read?
Its growth inhibition is 17.1% [at 50 µM].

With Nc1nc(CN2CCN(c3cccc(Cl)c3)CC2)nc(N2CCCc3ccccc32)n1 as the compound, how does the growth inhibition read?
Its growth inhibition is 4.24%.

Which growth inhibition does the source give for O=C1OC(c2ccc(O)cc2)(c2ccc(O)cc2)c2ccccc21 here?
Its growth inhibition is 24.6% (active).

Which growth inhibition does the source give for CCCOc1ccc2oc(=O)c3c(c2c1)CCCN3C(=O)CN1CCc2ccccc2C1 here?
Its growth inhibition is 0.92%.

For Cc1cc(Nc2ccccc2)nc(-c2ccccc2O)n1, which growth inhibition is on record?
Its growth inhibition is -4.57%.

With O=c1n(Cc2ccccc2)c2cc(Cl)cnc2n1Cc1ccccc1 as the compound, how does the growth inhibition read?
Its growth inhibition is 6.2%.

Which growth inhibition does the source give for Cc1ccc(OCc2nc(C#N)c(N3CCN(Cc4ccccc4)CC3)o2)cc1 here?
The growth inhibition was -9.19%.

For N#CC1=C(SCC(=O)NC23CC4CC(CC(C4)C2)C3)NC(=O)C(C#N)C12CCCCC2 (stereo not drawn), which growth inhibition is on record?
Its growth inhibition is 18.1% (active).

With CSCCOC(=O)C1=C(C)NC(=O)CC1c1ccccc1Cl (stereo not drawn) as the compound, how does the growth inhibition read?
The growth inhibition was 3.74%.

With CCN(CC)S(=O)(=O)c1ccc2[nH]cc(C(=O)NCCC3=CCCCC3)c(=O)c2c1 as the compound, how does the growth inhibition read?
The growth inhibition was -6.85%.

For N#Cc1nc(Cc2ccccc2)oc1NCc1ccccc1Cl, which growth inhibition is on record?
Its growth inhibition is 14.5%.

Which growth inhibition does the source give for Cc1nc2c(C(=O)NCc3ccc4c(c3)OCO4)c[nH]n2c(=O)c1Cc1ccccc1F here?
Its growth inhibition is 0.77%.

With c1ccc(-n2nnnc2Oc2cccc3cccnc23)cc1 as the compound, how does the growth inhibition read?
The growth inhibition was 2.63%.

With O/N=C(\c1ccc(Cl)cc1)c1cc2ccccc2o1 as the compound, how does the growth inhibition read?
The growth inhibition was 8.62%.

With CCOC(=O)Cc1nnc2c(Nc3ccccc3F)nc3nonc3n12 as the compound, how does the growth inhibition read?
The growth inhibition was -6.59%.

Which growth inhibition does the source give for COC(=O)c1ccc(NC(=O)CN2CCN(c3cccc(Cl)c3)CC2)cc1 here?
Its growth inhibition is -2.21%.

Which growth inhibition does the source give for O=C(c1cccc(COc2ccc(Cl)cc2Cl)c1)N1CCN(c2ccccn2)CC1 here?
The growth inhibition was -14.7%.
